Laboratory results reported in ChEMBL document CHEMBL2346664, “Synthesis, characterization and in vitro anticancer evaluation of novel 1,2,4-triazolin-3-one derivatives” (2013).

Tests used:
Format in all cases: functional
HL-60(TB) = assay: Growth inhibition of human HL-60(TB) cells assessed as cell growth at 10 uM after 48 hrs by sulforhodamine B assay; details: HL-60, 48 h, read-out: Activity
How it was run: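 NCI DTP single high-dose primary screen at 10^-5 M across 60 human tumour lines. Growth percent of treated cells is taken relative to untreated controls: values of 0–100 indicate growth inhibition and values below 0 indicate cytotoxicity. Both growth percent and percentage growth inhibition are reported.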

K562 = assay: Growth inhibition of human K562 cells assessed as cell growth at 10 uM after 48 hrs by sulforhodamine B assay; details: K562, 48 h, read-out: Activity
How it was run: (§1)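 NCI-60 primary single-dose screen at 10^-5 M, 48 h continuous exposure. Adherent cells were fixed with cold TCA (10% final) and suspension cells with 16% final TCA, then stained with 0.4% SRB in 1% acetic acid. Bound dye was solubilized in 10 mM Tris base and read at 515 nm. Output is growth percent relative to untreated controls, and GI% is 100 minus growth percent.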

RPMI-8226 = assay: Growth inhibition of human RPMI8226 cells assessed as cell growth at 10 uM after 48 hrs by sulforhodamine B assay; details: RPMI-8226, 48 h, read-out: Activity
How it was run: (§2)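 NCI-60 single-dose screen at 10^-5 M. Cells plated at 5,000–40,000/well by doubling time and grown 24 h at 37 °C, 5% CO2, then drug added from DMSO stock for 48 h continuous exposure. Adherent cells fixed with cold TCA (final 10%), suspension cells with 16% TCA. SRB stain read at 515 nm. Reported as growth percent relative to untreated controls and time-zero plates.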

HCT-116 = assay: Growth inhibition of human HCT116 cells assessed as cell growth at 10 uM after 48 hrs by sulforhodamine B assay; details: HCT-116, 48 h, read-out: Activity; how it was run: as §1
MDA-MB-231 = assay: Growth inhibition of human MDA-MB-231 cells assessed as cell growth at 10 uM after 48 hrs by sulforhodamine B assay; details: MDA-MB-231, 48 h, read-out: Activity; how it was run: as §1
A549 = assay: Growth inhibition of human A549 cells assessed as cell growth at 10 uM after 48 hrs by sulforhodamine B assay; details: A549, 48 h, read-out: Activity
How it was run: (§3)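 NCI-60 primary screen at a single dose of 10^-5 M. Output is mean growth percent of treated cells relative to untreated controls, where values between 0 and 100 indicate growth inhibition and values below 0 indicate cytotoxicity. Cells were plated 24 h before drug, incubated 48 h at 37 °C, 5% CO2, and stained with SRB after TCA fixation. Suspension cells were fixed with 80% TCA (16% final).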

A498 = assay: Growth inhibition of human A498 cells assessed as cell growth at 10 uM after 48 hrs by sulforhodamine B assay; details: A498, 48 h, read-out: Activity; how it was run: as §3
MOLT-4 = assay: Growth inhibition of human MOLT4 cells assessed as cell growth at 10 uM after 48 hrs by sulforhodamine B assay; details: MOLT-4, 48 h, read-out: Activity; how it was run: as §1
786-0 = assay: Growth inhibition of human 786-0 cells assessed as cell growth at 10 uM after 48 hrs by sulforhodamine B assay; details: 786-0, 48 h, read-out: Activity; how it was run: as §3
UO-31 = assay: Growth inhibition of human UO31 cells assessed as cell growth at 10 uM after 48 hrs by sulforhodamine B assay; details: UO-31, 48 h, read-out: Activity; how it was run: as §2
MCF7 = assay: Growth inhibition of human MCF7 cells assessed as cell growth at 10 uM after 48 hrs by sulforhodamine B assay; details: MCF7, 48 h, read-out: Activity; how it was run: as §1
SNB-19 = assay: Growth inhibition of human SNB19 cells assessed as cell growth at 10 uM after 48 hrs by sulforhodamine B assay; details: SNB-19, 48 h, read-out: Activity; how it was run: as §2
[1] = Growth inhibition of human NCI-ADR-RES cells assessed as cell growth at 10 uM after 48 hrs by sulforhodamine B assay; details: read-out: Activity; how it was run: as §1
UACC-62 = assay: Growth inhibition of human UACC62 cells assessed as cell growth at 10 uM after 48 hrs by sulforhodamine B assay; details: UACC-62, 48 h, read-out: Activity; how it was run: as §2
SR = assay: Growth inhibition of human SR cells assessed as cell growth at 10 uM after 48 hrs by sulforhodamine B assay; details: read-out: Activity; how it was run: as §2
MDA-MB-468 = assay: Growth inhibition of human MDA-MB-468 cells assessed as cell growth at 10 uM after 48 hrs by sulforhodamine B assay; details: MDA-MB-468, 48 h, read-out: Activity; how it was run: as §1
SNB-75 = assay: Growth inhibition of human SNB75 cells assessed as cell growth at 10 uM after 48 hrs by sulforhodamine B assay; details: SNB-75, 48 h, read-out: Activity; how it was run: as §2
NCI-H23 = assay: Growth inhibition of human NCI-H23 cells assessed as cell growth at 10 uM after 48 hrs by sulforhodamine B assay; details: NCI-H23, 48 h, read-out: Activity; how it was run: as §1
OVCAR-4 = assay: Growth inhibition of human OVCAR4 cells assessed as cell growth at 10 uM after 48 hrs by sulforhodamine B assay; details: OVCAR-4, 48 h, read-out: Activity; how it was run: as §2
T47D = assay: Growth inhibition of human T47D cells assessed as cell growth at 10 uM after 48 hrs by sulforhodamine B assay; details: read-out: Activity; how it was run: as §2
CAKI-1 = assay: Growth inhibition of human CAKI-1 cells assessed as cell growth at 10 uM after 48 hrs by sulforhodamine B assay; details: CAKI-1, 48 h, read-out: Activity; how it was run: as §3
M14 = assay: Growth inhibition of human M14 cells assessed as cell growth at 10 uM after 48 hrs by sulforhodamine B assay; details: M14, 48 h, read-out: Activity; how it was run: as §1
HCT-15 = assay: Growth inhibition of human HCT15 cells assessed as cell growth at 10 uM after 48 hrs by sulforhodamine B assay; details: HCT-15, 48 h, read-out: Activity; how it was run: as §1
U-251 = assay: Growth inhibition of human U251 cells assessed as cell growth at 10 uM after 48 hrs by sulforhodamine B assay; details: U-251, 48 h, read-out: Activity; how it was run: as §2
SK-MEL-28 = assay: Growth inhibition of human SK-MEL-28 cells assessed as cell growth at 10 uM after 48 hrs by sulforhodamine B assay; details: SK-MEL-28, 48 h, read-out: Activity; how it was run: as §2
NCI-H322M = assay: Growth inhibition of human NCI-H322M cells assessed as cell growth at 10 uM after 48 hrs by sulforhodamine B assay; details: read-out: Activity; how it was run: as §2
SF-539 = assay: Growth inhibition of human SF539 cells assessed as cell growth at 10 uM after 48 hrs by sulforhodamine B assay; details: SF-539, 48 h, read-out: Activity; how it was run: as §2
[2] = Growth inhibition of human Hs 578T cells assessed as cell growth at 10 uM after 48 hrs by sulforhodamine B assay; details: read-out: Activity; how it was run: as §1
TK-10 = assay: Growth inhibition of human TK10 cells assessed as cell growth at 10 uM after 48 hrs by sulforhodamine B assay; details: TK-10, 48 h, read-out: Activity; how it was run: as §2
OVCAR-3 = assay: Growth inhibition of human OVCAR3 cells assessed as cell growth at 10 uM after 48 hrs by sulforhodamine B assay; details: OVCAR-3, 48 h, read-out: Activity; how it was run: as §2

Structure (SMILES) | growth at 10 µM (HL-60(TB)) | growth at 10 µM (K562) | growth at 10 µM (RPMI-8226) | growth at 10 µM (HCT-116) | growth at 10 µM (MDA-MB-231) | growth at 10 µM (A549) | growth at 10 µM (A498) | growth at 10 µM (MOLT-4) | growth at 10 µM (786-0) | growth at 10 µM (UO-31) | growth at 10 µM (MCF7) | growth at 10 µM (SNB-19) | growth at 10 µM [1] | growth at 10 µM (UACC-62) | growth at 10 µM (SR) | growth at 10 µM (MDA-MB-468) | growth at 10 µM (SNB-75) | growth at 10 µM (NCI-H23) | growth at 10 µM (OVCAR-4) | growth at 10 µM (T47D) | further results
Cc1nn(-c2ccc(Cl)cc2)c(=O)n1CCN1CCOCC1 | 105% | 70.1% | 83.1% | 29.5% | 57.3% | 56.4% | 105% | 90.9% | 59.4% | 66% | 73.4% | 58.7% | 75.9% | 82.8% | 95.3% | 90.3% | 7.65% | 64.5% | 93.4% | 78.3% | growth at 10 µM (CAKI-1): 72.4%; growth at 10 µM (M14): 69.8%; growth at 10 µM (HCT-15): 74.2%; growth at 10 µM (U-251): 42.9%; growth at 10 µM (SK-MEL-28): 92.9%; growth at 10 µM (NCI-H322M): 92.2%; growth at 10 µM (SF-539): 67%; growth at 10 µM [2]: 42.7%; growth at 10 µM (TK-10): 64.4%; growth at 10 µM (OVCAR-3): 79.2%
Cc1cc(=O)oc2cc(OCCn3c(C)nn(-c4ccc(Cl)cc4)c3=O)ccc12 | -5.7% | 16.3% | 31% | 15.1% | 47.5% | 30.2% | 25.7% | 37.6% | 32.9% | 42.8% | 15.8% | 54.5% | 24.7% | 43.3% | 21.2% | 16.1% | 20.4% | 45.8% | 67.1% | 47.4% | growth at 10 µM (CAKI-1): 19.5%; growth at 10 µM (M14): 14.7%; growth at 10 µM (HCT-15): 17.7%; growth at 10 µM (U-251): 31.4%; growth at 10 µM (SK-MEL-28): 40.8%; growth at 10 µM (NCI-H322M): 58.7%; growth at 10 µM (SF-539): 29.5%; growth at 10 µM [2]: 34.8%; growth at 10 µM (TK-10): 59.6%; growth at 10 µM (OVCAR-3): 14.8%
